System: T1, O1440
T1 sequence (whole entry): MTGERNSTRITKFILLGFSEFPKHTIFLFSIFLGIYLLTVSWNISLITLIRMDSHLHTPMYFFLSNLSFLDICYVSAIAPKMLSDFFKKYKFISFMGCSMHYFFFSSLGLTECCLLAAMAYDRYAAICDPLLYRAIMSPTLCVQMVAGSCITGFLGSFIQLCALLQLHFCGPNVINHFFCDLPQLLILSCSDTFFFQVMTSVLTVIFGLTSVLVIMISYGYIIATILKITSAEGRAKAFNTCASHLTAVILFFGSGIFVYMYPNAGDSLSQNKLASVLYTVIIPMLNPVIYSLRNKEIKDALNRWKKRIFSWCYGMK
Conditions: stereoisomer not certain
Outline: (§1)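 Values were gathered from published papers (main text and supplementary material), with extra details requested from the original authors when needed, and checked for typos and inconsistencies. Each receptor–molecule pair is called responsive (active) if the original authors judged the measured signal statistically different from baseline, and non-responsive (inactive) otherwise. Assay methods varied by source, often transient mammalian cell-line luciferase assays. Recorded details include cell line, G-protein, co-transfected protein and tags.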

Row | SMILES | odorant receptor agonist call
1 | Cc1c([N+](=O)[O-])c(C)c([N+](=O)[O-])c(C(C)(C)C)c1[N+](=O)[O-] | inactive
2 | CC(=O)c1cc(C(C)(C)C)cc2c1CCC2(C)C | inactive
3 | CC(=O)c1cc2c(cc1C)C(C)(C)C(C)CC2(C)C (stereo unspecified) | active

System: T2, O1440
T2 sequence (whole entry): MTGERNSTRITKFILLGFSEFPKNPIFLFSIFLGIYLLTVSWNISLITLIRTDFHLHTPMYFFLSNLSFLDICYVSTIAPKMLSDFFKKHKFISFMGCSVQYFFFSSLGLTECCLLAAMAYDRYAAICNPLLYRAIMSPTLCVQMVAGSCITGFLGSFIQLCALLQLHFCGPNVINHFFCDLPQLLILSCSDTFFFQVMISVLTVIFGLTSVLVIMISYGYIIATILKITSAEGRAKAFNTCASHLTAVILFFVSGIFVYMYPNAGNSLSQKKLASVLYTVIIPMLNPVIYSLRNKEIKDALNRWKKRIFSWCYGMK
Conditions: stereoisomer not certain
Outline: as §1

Row | SMILES | odorant receptor agonist call
4 | Cc1c([N+](=O)[O-])c(C)c([N+](=O)[O-])c(C(C)(C)C)c1[N+](=O)[O-] | active
5 | CC(=O)c1cc(C(C)(C)C)cc2c1CCC2(C)C | inactive
6 | CC(=O)c1cc2c(cc1C)C(C)(C)C(C)CC2(C)C (stereo unspecified) | active

— the M2OR odorant receptor database
